Results of several laboratories.
In brackets after ≈: the same amount, converted by molar mass.
Organism: Lodderomyces parapsilosis
Observed: microbial growth
Method: broth dilution

C[C@@H]1[C@H](O)[C@@H](C)/C=C/C=C/C=C/C=C/C=C/C=C/C=C/[C@H](O[C@@H]2O[C@H](C)[C@@H](O)[C@H](N)[C@@H]2O)C[C@@H]2O[C@](O)(C[C@@H](O)C[C@@H](O)[C@H](O)CC[C@@H](O)C[C@@H](O)CC(=O)O[C@H]1C)C[C@H](O)[C@H]2C(=O)O  MIC (ATCC22019): 0.5 µg/mL (≈ 0.541 µM)
O=C1/C(=C/c2cc(O)c(O)c(O)c2)Oc2ccccc21  MIC: 8 µg/mL (≈ 29.6 µM)
CCCCCN1CCN(CC(O)(Cn2cncn2)c2ccc(F)cc2F)CC1 (stereo not drawn)  MIC (ATCC22019; 48 h): 15.6 µg/mL (≈ 39.6 µM)
OC(Cn1cncn1)(Cn1cncn1)c1ccc(F)cc1F  MIC (ATCC22019; 48 h): 50 µg/mL (≈ 163 µM)
CCCCNS(=O)(=O)c1ccc(-c2ccc3oc(C(=O)c4cc(O)c(O)c(O)c4)cc3c2)cc1  MIC: 8 to 16 µg/mL (≈ 16.6 to 33.2 µM)
CCCCCN1CCNCC1  MIC (ATCC22019; 48 h): > 31.3 µg/mL
OC(Cn1cncn1)(Cn1cncn1)c1ccc(F)cc1F  MIC (ATCC22019): 1 µg/mL (≈ 3.27 µM)
C[C@@H]1[C@H](O)[C@@H](C)/C=C/C=C/C=C/C=C/C=C/C=C/C=C/[C@H](O[C@@H]2O[C@H](C)[C@@H](O)[C@H](N)[C@@H]2O)C[C@@H]2O[C@](O)(C[C@@H](O)C[C@@H](O)[C@H](O)CC[C@@H](O)C[C@@H](O)CC(=O)O[C@H]1C)C[C@H](O)[C@H]2C(=O)O  MIC: 0.25 µg/mL (≈ 0.271 µM)
CN1CCN(CC(O)(Cn2cncn2)c2ccc(F)cc2F)CC1 (stereo not drawn)  MIC (ATCC22019; 48 h): 0.975 µg/mL (≈ 2.89 µM)
